We go through 25 molecules from PubChem BioAssay AID623991 (Broad Institute, 2012).

Active and inactive are the calls of the source.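 How the source made its calls: active means inhibitors lowering the signal whose fitted half-maximal concentration is at most twice the top valid tested dose; inconclusive means flat curve with partial inhibition, or a poor curve fit; inactive means effect opposite to expected, flat near zero, or too weak.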 A value given as a limit tells only on which side of the number the result lay.

The target in the first test is PvdQ acyl-homoserine lactone acylase (Pseudomonas aeruginosa LESB58). The test is described as follows: inhibition of P. aeruginosa PvdQ enzyme – biochemical, 4-MU laurate fluorescence, dry powder, set 3, dose response (AID 623991). The following applies: Purified PvdQ, 4-MU laurate hydrolysis. The essentials: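 Assay system: Pseudomonas aeruginosa PvdQ acylase enzyme | Medium: Tris 50 mM pH 8.0, NaCl 50 mM, TCEP 0.2 mM, Triton X-100 | Dosing: 3-fold compound dilution series | Incubation: 30 min enzyme-compound pre-incubation, then 60 min substrate reaction, room temperature | Signal: Fluorescence, excitation 303–367 nm, emission 440–460 nm, reads at 0 and 60 min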
`CN(C)CCCC(C#N)c1ccc(Cl)cc1` (stereo not given): the AC50 (commonly the concentration giving half of the maximal activity seen) is 17900 nM.

Turning to `COCCC(C#N)c1ccc(Cl)cc1` (stereo not given), the AC50 is 6270 nM. On the same count and under the same terms, the same measure for `N#CC(c1ccc(Cl)cc1)c1ncccc1Cl` (stereo not given): 3.09 nM. For the molecule `COCCC(C#N)c1ccc(F)cc1` (stereo not given), the AC50 was 1270 nM. As to `N#CC(c1cccc(C(F)(F)F)n1)c1ccc(Cl)cc1F` (stereo not given), the AC50 was less than 3 nM. Consider `N#CC1c2ccc(Cl)cc2CCc2cccnc21` (stereo not given), for which the AC50 was 11200 nM.

`CCCCC(C#N)c1ccc(Cl)cn1` (stereo not given): the AC50 was 3470 nM. Still for that read-out and setting: the same measure for `N#CC(c1ccc(Cl)cc1)c1ccccn1` (stereo not given): 296 nM. On the same count and under the same terms, the same measure for `CCCCC(c1ccc(Cl)cc1)c1nn[nH]n1` (stereo not given): 3190 nM; for `N#CC(c1ccc(Cl)cc1)c1cccc(C(F)(F)F)n1` (stereo not given): 25.4 nM. Still for that read-out and setting: the figure for `N#Cc1cccc(C(C#N)c2ccc(F)cc2)n1` (stereo not given) is 200 nM; for `N#CC(c1ccc(Cl)cc1)N1CCCC1` (stereo not given) it is 1830 nM; for `CCCCC(C#N)c1ccc(F)cc1` (stereo not given) it is 607 nM. Consider `N#CC(c1cccc(Cl)n1)c1ccc(Cl)cc1F` (stereo not given), for which the AC50 is 15.6 nM. Same read-out and setting: the figure for `N#CC(c1ccc(C(F)(F)F)c(Cl)n1)c1ccccc1OC(F)(F)F` (stereo not given) is 12200 nM; for `COCCOCCC(C#N)c1ccc(F)cc1` (stereo not given) it is 165 nM. Still for that read-out and setting: the figure for `COCCOCCC(C#N)c1ccc(Cl)cc1` (stereo not given) is 7770 nM; for `CCCCC(C#N)c1ccc(Cl)cc1` (stereo not given) it is 1070 nM; for `CN(C)CCCC(C#N)c1ccc(F)cc1` (stereo not given) it is 589 nM. For `N#CC(c1ccc(F)cc1)c1cccc(C(F)(F)F)n1` (stereo not given), the AC50 was 4.71 nM. On the same count and under the same terms, the same measure for `N#CC(c1ccc(Cl)cc1)c1cccc(Cl)n1` (stereo not given): 36.8 nM.

As to `N#CC(c1ccc(F)cc1)c1cccc(Cl)n1` (stereo not given), the AC50 is 119 nM.

The same test, now with this note: Purified PvdQ, 4-MU laurate hydrolysis, at 19.5 µM (top of the series).
In the case of `CCCCC(C#N)c1ccccn1` (stereo not given), the “activity change, negative = inhibition” value is “inactive”. The same measure, in the same setting: the entry for `CCCCC(C#N)c1ccc(F)cn1` (stereo not given) is “inactive”; for `COCCNC(C#N)c1ccc(Cl)cc1` (stereo not given) it is “inactive”.
